Screening data from PubChem BioAssay.
An excerpt weighted towards active compounds, which were near 4.9% of everything screened.
STAT1 inh: STAT1 signaling inhibitors, primary screen, cell-based, HTS, luciferase reporter; NIH 3T3 STAT1-luciferase reporter, IFN-gamma, luminescence; inhibition, % at 5.5 µM; 200,000 tested, 0.35% active; AID 920, 2007;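 active = inhibition above a set limit, the mean inhibition across all tested compounds plus 3 SD, cut at about 34% in these data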;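 also: 0% = IFN-gamma with DMSO and 100% = IFN-gamma with 300 µM nifuroxazide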
STAT3 act: IL-6 driven STAT3 reporter potentiators, primary screen, U3A cells, luciferase, luminescence, MLSCN library. activation (% of control), % at 5.6 µM. IL-6 STAT3-luciferase reporter; 100% = signal with IL-6 EC80 alone. 190,000 tested, 0.91% active;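 active = activation above the screen-wide mean of compound activation plus 3 SD, cut at about 130% in these data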;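 also: 0% = background luminescence of wells with medium and substrate only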
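Material: human STAT1-deficient U3A cells with stable STAT3-luciferase reporter / Probe or stimulus: IL-6 stimulus at 33 ng/mL final / Schedule: 1 h compound pre-exposure, 6 h IL-6 stimulation, 37 °C / Technique: luminescence / Read-out basis: percent of IL-6-only median luminescence / Control set: IL-6-only high control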
STAT3 blocker: IL-6 driven STAT3 reporter inhibitors, primary screen, U3A cells, luciferase, luminescence, MLSCN library. inhibition, % at 5.5 µM. IL-6 STAT3-luciferase reporter; host cell line lacks STAT1. 190,000 tested, 0.89% active. AID 862, 2007;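 active = inhibition above the mean inhibition across all screened compounds plus 3 SD, cut at about 44% in these data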;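 also: 0% = DMSO only wells and 100% = 100 µM nifuroxazide control wells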
NF-kB expr up: activators of NF-kB expression in neurons, primary screen, cell-based, HTS; human neuronal cells, NF-kB reporter expression; hits give high values; fold change at 12.5 µM; 190,000 tested, 1.6% active; in the data active = fold change above about 3.3
APP 5'UTR act: activators of APP 5'UTR luciferase reporter, primary screen, SH-SY5Y cells; SH-SY5Y APP 5'UTR luciferase reporter, luminescence; zero percent = DMSO vehicle wells; activation, % at 2 µM; 190,000 tested, 1% active; AID 1276, 2008;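 active = activation above a set limit, based on mean plus 3 SD of controls, cut at about 140% in these data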
STAT1 activator: STAT1 signaling activators, primary screen, cell-based, HTS, luciferase reporter; NIH 3T3 STAT1-luciferase reporter, IFN-gamma, luminescence; 100% = IFN-gamma alone, no compound; activation (% of control), % at 5.5 µM; 200,000 tested, 2.6% active;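 active = activation above the screen-wide mean activation plus 3 SD, cut at about 130% in these data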;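 also: raw ratio to IFN-gamma control signal so 100% means no change and 0% no light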
An asterisk follows results filed as active.

How did Fc1ccc(CSc2nnc(-c3cccs3)o2)cc1 do in these assays?
STAT1 inh: -20; STAT3 act: 99; STAT3 blocker: 4; NF-kB expr up: 2.2; APP 5'UTR act: 24; STAT1 activator: 118

Results for Nc1cc(Cl)nc(N/N=C/c2c(O)ccc3ccccc23)n1 ?
STAT1 inh: 4; STAT3 act: 102; STAT3 blocker: -1; NF-kB expr up: 4.4*; APP 5'UTR act: 18; STAT1 activator: 96

How did OCCC1CN(Cc2ccon2)CCN1CCc1ccccc1 (stereo not drawn) do in these assays?
STAT1 inh: -8; STAT3 act: 104; STAT3 blocker: 0; NF-kB expr up: 1; APP 5'UTR act: 6; STAT1 activator: 106

What do the screens show for `O=C(COC(=O)c1cncc(Br)c1)Nc1ccc2c(c1)OCO2`?
STAT1 inh: 0; STAT3 act: 127; STAT3 blocker: -25; NF-kB expr up: 1.3; APP 5'UTR act: -32; STAT1 activator: 102

What do the screens show for `O=C(NCCc1ccccc1)c1noc2c1CCCCC2`?
STAT1 inh: -44; STAT3 act: 103; STAT3 blocker: 1; NF-kB expr up: 3.8*; APP 5'UTR act: 100; STAT1 activator: 140*

What do the screens show for `O=C(Cn1cc(C(F)(F)F)cc(Cl)c1=O)Nc1cc(S(=O)(=O)N2CCOCC2)ccc1Cl`?
STAT1 inh: 7; STAT3 act: 100; STAT3 blocker: -4; NF-kB expr up: 1; APP 5'UTR act: 13; STAT1 activator: 94

Results for Cc1ccc2nc3cc([N+](=O)[O-])cc([N+](=O)[O-])c3cc2c1 ?
STAT1 inh: 15; STAT3 act: 90; STAT3 blocker: 14; NF-kB expr up: 5.3*; APP 5'UTR act: -63; STAT1 activator: 85

What do the screens show for `Cc1cc(C)c2c(N)c(C(=O)Nc3nccs3)sc2n1`?
STAT1 inh: 48*; STAT3 act: 54; STAT3 blocker: 58*; NF-kB expr up: 3; APP 5'UTR act: 124; STAT1 activator: 55

What do the screens show for `CC(C)(C)c1ccc(/C=C/C(=O)Nc2nncs2)cc1`?
STAT1 inh: -29; STAT3 act: 115; STAT3 blocker: -8; NF-kB expr up: 1.2; APP 5'UTR act: 168*; STAT1 activator: 126

How did Cc1ccccc1NC(=O)N1CCCC(c2nc(-c3ccc(C(C)C)cc3)no2)C1 (stereo not drawn) do in these assays?
STAT1 inh: -39; STAT3 act: 98; STAT3 blocker: 12; NF-kB expr up: 0.89; APP 5'UTR act: 112; STAT1 activator: 135*

What do the screens show for `Cc1ccc(CSCCNS(=O)(=O)c2ccccc2)cc1`?
STAT1 inh: 1; STAT3 act: 100; STAT3 blocker: 0; NF-kB expr up: 1.4; STAT1 activator: 99

What do the screens show for `COc1cccc(OC)c1CC1SC(=O)NC1=O` (stereo not drawn)?
STAT1 inh: -18; STAT3 act: 119; STAT3 blocker: -20; NF-kB expr up: 1.3; APP 5'UTR act: -1; STAT1 activator: 116

What do the screens show for `Cc1ccc2[nH]c3c(NCCN4CCOCC4)ncnc3c2c1`?
STAT1 inh: 6; STAT3 act: 107; STAT3 blocker: -2; NF-kB expr up: 0.89; APP 5'UTR act: 9; STAT1 activator: 95

Results for Cc1ccc(SCC(=O)c2c(C)nc3cc(C)ccn23)cc1 ?
STAT1 inh: 0; STAT3 act: 88; STAT3 blocker: 17; NF-kB expr up: 3.5*; APP 5'UTR act: -17; STAT1 activator: 98

Results for Oc1ccc(Cl)cc1-c1cc(-c2ccccc2Cl)[nH]n1 ?
STAT1 inh: 1; STAT3 act: 126; STAT3 blocker: -27; NF-kB expr up: 1.1; APP 5'UTR act: 11; STAT1 activator: 99

How did Cc1nc(NC(=O)c2oc3ccccc3c2C)sc1C(=O)N(C)C do in these assays?
STAT1 inh: -43; STAT3 act: 86; STAT3 blocker: 21; NF-kB expr up: 2.1; APP 5'UTR act: 43; STAT1 activator: 139*

What do the screens show for `O=C(Nc1ccc2nc(-c3ccc(Br)o3)[nH]c2c1)c1ccco1`?
STAT1 inh: -12; STAT3 act: 91; STAT3 blocker: 17; NF-kB expr up: 0.54; STAT1 activator: 111

What do the screens show for `O=C(CCC(=O)c1cccs1)NCC(=O)Nc1ccc(F)c(F)c1F`?
STAT1 inh: 11; STAT3 act: 99; STAT3 blocker: -1; NF-kB expr up: 1.1; APP 5'UTR act: -11; STAT1 activator: 90

Results for Cc1cc2nc(-c3cccnc3SCC(=O)NCc3ccco3)[nH]c2cc1C ?
STAT1 inh: 1; STAT3 act: 84; STAT3 blocker: 24; NF-kB expr up: 5.3*; APP 5'UTR act: 119; STAT1 activator: 99

How did Cc1nn(CCOc2ccccc2)c(=O)n1-c1c(F)cccc1F do in these assays?
STAT1 inh: -45; STAT3 act: 111; STAT3 blocker: -7; NF-kB expr up: 2.4; APP 5'UTR act: 62; STAT1 activator: 140*

What do the screens show for `COc1ccc(-c2csc(NC(=O)COC(=O)C3=COCCO3)n2)cc1`?
STAT1 inh: -31; STAT3 act: 99; STAT3 blocker: 2; NF-kB expr up: 1.2; APP 5'UTR act: 45; STAT1 activator: 130*

How did Cc1scc(C(=O)N/N=C/c2ccc(OC(C)C)cc2)c1C do in these assays?
STAT1 inh: -7; STAT3 act: 107; STAT3 blocker: -2; NF-kB expr up: 0.62; APP 5'UTR act: 28; STAT1 activator: 106

How did COC(=O)C1=C(C)NC=C([N+](=O)[O-])C1c1ccc(OC)cc1 (stereo not drawn) do in these assays?
STAT1 inh: -3; STAT3 act: 100; STAT3 blocker: -2; NF-kB expr up: 0.81; APP 5'UTR act: 23; STAT1 activator: 103

How did COc1ccc(-c2nc(-c3ccccn3)no2)cc1 do in these assays?
STAT1 inh: 96*; STAT3 act: 8; STAT3 blocker: 109*; NF-kB expr up: 0.24; APP 5'UTR act: -46; STAT1 activator: 10

Results for CCc1cc2cc(C)ccc2nc1SCC(=O)Nc1cc(C)on1 ?
STAT1 inh: -2; STAT3 act: 97; STAT3 blocker: 5; NF-kB expr up: 3.3*; APP 5'UTR act: 6; STAT1 activator: 103

How did Cc1ccc(-c2nnc(-c3ccccc3)o2)cc1Br do in these assays?
STAT1 inh: -27; STAT3 act: 88; STAT3 blocker: 17; APP 5'UTR act: 43; STAT1 activator: 125

What do the screens show for `Nc1nn(-c2cccc(F)n2)cc1-c1ccccc1`?
STAT1 inh: -16; STAT3 act: 66; STAT3 blocker: 42; NF-kB expr up: 9.9*; APP 5'UTR act: 213*; STAT1 activator: 115
